Experimental data from ChEMBL document CHEMBL5149984, “Discovery of HN37 as a Potent and Chemically Stable Antiepileptic Drug Candidate” (J Med Chem, 2021).

How the values were obtained:
[1] = target: T1, Potassium voltage-gated channel subfamily KQT member 1 (Homo sapiens, UniProt P51787); assay: Agonist activity at human KCNQ1 channel expressed in CHO cells assessed as amplitude change of outward current at 10 uM by patch clamp method; format: cell-based
T1 sequence (P51787 whole entry): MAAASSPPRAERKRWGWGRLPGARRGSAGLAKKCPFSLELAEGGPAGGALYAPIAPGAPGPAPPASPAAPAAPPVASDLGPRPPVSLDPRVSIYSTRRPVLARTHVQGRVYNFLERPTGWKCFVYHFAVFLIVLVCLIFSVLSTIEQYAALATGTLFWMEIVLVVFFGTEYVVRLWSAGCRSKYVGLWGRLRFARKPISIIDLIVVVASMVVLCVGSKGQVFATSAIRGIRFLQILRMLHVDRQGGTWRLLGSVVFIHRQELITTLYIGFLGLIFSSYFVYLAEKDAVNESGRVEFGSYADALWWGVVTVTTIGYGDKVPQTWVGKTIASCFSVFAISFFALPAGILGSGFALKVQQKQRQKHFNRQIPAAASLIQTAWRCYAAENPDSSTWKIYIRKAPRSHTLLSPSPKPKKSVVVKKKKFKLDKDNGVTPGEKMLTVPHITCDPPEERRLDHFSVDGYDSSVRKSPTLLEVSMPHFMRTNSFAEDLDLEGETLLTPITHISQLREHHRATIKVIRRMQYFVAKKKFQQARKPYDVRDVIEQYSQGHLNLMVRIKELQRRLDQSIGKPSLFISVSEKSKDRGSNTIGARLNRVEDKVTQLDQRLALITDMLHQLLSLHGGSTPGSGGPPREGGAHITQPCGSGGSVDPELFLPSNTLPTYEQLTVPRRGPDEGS
Outline: (§1)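 Whole-cell patch clamp at room temperature on CHO cells (DMEM/F12, 10% FBS) transiently co-transfected with EGFP and hKCNQ1, rKCNQ2, rKCNQ3 A278T, hKCNQ4 or hKCNQ5; KCNQ2/3 at 1:1 cDNA ratio. Pipette solution 145 mM KCl, 5 mM MgATP, pH 7.3; bath 140 mM NaCl, 5 mM KCl, pH 7.4, under perfusion. V1/2 from Boltzmann fits; I/I0 is current amplitude with versus without compound; n = 4−6.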

[2] = target: Potassium voltage-gated channel subfamily KQT member 5 (Homo sapiens) (UniProt Q9NR82); assay: Agonist activity at human KCNQ5 channel expressed in CHO cells assessed as shift of half voltage of maximal activation at 10 uM by patch clamp method; format: cell-based; conditions: filed as agonist; outline: as §1
Sequence of Potassium voltage-gated channel subfamily KQT member 5 (Homo sapiens) (Q9NR82 whole entry): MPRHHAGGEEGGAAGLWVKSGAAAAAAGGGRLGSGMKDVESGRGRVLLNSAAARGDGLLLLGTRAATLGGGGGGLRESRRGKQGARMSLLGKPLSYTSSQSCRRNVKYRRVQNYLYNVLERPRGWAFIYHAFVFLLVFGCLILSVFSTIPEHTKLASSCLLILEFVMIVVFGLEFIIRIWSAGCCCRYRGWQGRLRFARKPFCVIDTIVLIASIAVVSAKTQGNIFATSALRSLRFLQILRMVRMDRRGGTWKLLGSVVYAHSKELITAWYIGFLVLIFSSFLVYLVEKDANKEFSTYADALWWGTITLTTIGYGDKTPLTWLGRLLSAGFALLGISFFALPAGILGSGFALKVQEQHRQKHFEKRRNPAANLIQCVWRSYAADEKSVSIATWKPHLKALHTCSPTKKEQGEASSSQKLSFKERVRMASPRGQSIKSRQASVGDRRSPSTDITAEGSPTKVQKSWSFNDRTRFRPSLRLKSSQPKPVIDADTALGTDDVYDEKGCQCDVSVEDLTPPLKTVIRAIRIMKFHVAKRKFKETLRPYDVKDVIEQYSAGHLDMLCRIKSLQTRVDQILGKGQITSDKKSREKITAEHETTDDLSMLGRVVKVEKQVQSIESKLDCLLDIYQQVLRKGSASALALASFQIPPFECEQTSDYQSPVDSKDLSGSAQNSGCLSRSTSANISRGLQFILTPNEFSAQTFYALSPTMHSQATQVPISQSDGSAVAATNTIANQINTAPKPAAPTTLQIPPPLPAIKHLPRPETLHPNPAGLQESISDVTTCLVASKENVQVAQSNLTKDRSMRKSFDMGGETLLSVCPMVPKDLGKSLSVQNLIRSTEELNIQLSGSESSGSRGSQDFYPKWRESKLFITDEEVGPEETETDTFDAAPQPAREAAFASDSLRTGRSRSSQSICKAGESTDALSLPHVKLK

Mus musculus = assay: Anticonvulsant activity in pentylenetetrazol induced Kunming mouse model of seizure at 30 mg/kg, po after 1 hr; format: functional
Outline: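 sc-PTZ test in male KM mice. Compound suspended in 0.5% CMC-Na and given orally 1 h before PTZ (freshly dissolved in normal saline, 100 mg/kg). Protection against clonic seizures scored; ED50 by nonlinear regression.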

[3] = AUC(0 to t) in Sprague-Dawley rat at 20 mg/kg, po measured upto 24 hrs by LC-MS/MS method; format: ADME, organism-based; set-up: dose 20 mg/kg, time < 24 hrs, route po; conditions: in vivo
Outline: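 Male SD rats (180−220 g) dosed orally at 2, 6 or 20 mg/kg in escalating fashion, handled as in the mouse study: 12 h fast, acetonitrile extraction of plasma, LC−MS/MS quantification. AUC0−t by trapezoidal method to the last measurable concentration.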

[4] = Metabolic stability in rat liver microsomes assessed as intrinsic clearance; format: ADME, Microsome; conditions: read-out: CLH
[5] = Half life in Sprague-Dawley rat at 2 mg/kg, po measured upto 24 hrs by LC-MS/MS method; format: ADME, organism-based; conditions: in vivo
Outline: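 Male SD rats (180−220 g) given single oral doses of 2, 6 and 20 mg/kg; handled as in the mouse PK study (fasted 12 h before and 2 h after dosing, 5% DMSO/5% Tween 80/90% saline formulation). In a separate 6 mg/kg p.o. set, blood and brain were sampled together. Plasma and brain levels by LC−MS/MS.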

[6] = Tmax in Sprague-Dawley rat at 2 mg/kg, po measured upto 24 hrs by LC-MS/MS method; format: ADME, organism-based; conditions: in vivo
Outline: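 Male SD rats (180–220 g) dosed orally at 2, 6 and 20 mg/kg, handled like the mice: fasting, 5% DMSO/5% Tween 80/saline vehicle, acetonitrile extraction, LC-MS/MS of plasma. In a separate set at 6 mg/kg p.o., blood and brain were sampled together.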

Cytochrome P450 2B6 = Cytochrome P450 2B6 (Homo sapiens, UniProt P20813); assay: Time dependent inhibition of human liver microsome CYP2B6 preincubated for 0.5 hrs in presence of NADPH followed by substrate addition by LC-MS/MS method; format: ADME, microsomes
Sequence of Cytochrome P450 2B6 (P20813 whole entry): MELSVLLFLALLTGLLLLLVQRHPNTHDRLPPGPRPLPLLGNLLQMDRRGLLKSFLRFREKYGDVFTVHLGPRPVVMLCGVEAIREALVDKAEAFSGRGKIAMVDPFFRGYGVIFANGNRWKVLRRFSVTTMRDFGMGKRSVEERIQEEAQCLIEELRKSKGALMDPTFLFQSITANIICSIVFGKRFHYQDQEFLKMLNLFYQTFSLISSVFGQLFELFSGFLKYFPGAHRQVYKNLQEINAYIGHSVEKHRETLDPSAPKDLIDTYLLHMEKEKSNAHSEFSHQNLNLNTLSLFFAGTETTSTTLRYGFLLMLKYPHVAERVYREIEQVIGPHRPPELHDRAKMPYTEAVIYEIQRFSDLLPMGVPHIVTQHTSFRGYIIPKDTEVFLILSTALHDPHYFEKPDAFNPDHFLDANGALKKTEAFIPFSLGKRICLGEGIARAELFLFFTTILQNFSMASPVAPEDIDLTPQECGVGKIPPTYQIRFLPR
Outline: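 Human liver microsomes preincubated 0.5 h with 0.10–50 μM test compound, with or without NADPH, then CYP-specific probe substrate added and incubation continued. Metabolite measured by LC-MS/MS; % activity remaining relative to no-compound control; IC50 fitted by Probit model. For CYP3A4, midazolam 1′-hydroxylation and testosterone 6β-hydroxylation were read separately.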

[7] = target: Potassium voltage-gated channel subfamily KQT member 2 (Rattus norvegicus) (UniProt O88943); assay: Agonist activity at rat KCNQ2 channel expressed in CHO cells assessed as amplitude change of outward current at 0.1 uM by patch clamp method; format: cell-based; conditions: filed as agonist; outline: as §1
Sequence of Potassium voltage-gated channel subfamily KQT member 2 (Rattus norvegicus) (O88943 whole entry): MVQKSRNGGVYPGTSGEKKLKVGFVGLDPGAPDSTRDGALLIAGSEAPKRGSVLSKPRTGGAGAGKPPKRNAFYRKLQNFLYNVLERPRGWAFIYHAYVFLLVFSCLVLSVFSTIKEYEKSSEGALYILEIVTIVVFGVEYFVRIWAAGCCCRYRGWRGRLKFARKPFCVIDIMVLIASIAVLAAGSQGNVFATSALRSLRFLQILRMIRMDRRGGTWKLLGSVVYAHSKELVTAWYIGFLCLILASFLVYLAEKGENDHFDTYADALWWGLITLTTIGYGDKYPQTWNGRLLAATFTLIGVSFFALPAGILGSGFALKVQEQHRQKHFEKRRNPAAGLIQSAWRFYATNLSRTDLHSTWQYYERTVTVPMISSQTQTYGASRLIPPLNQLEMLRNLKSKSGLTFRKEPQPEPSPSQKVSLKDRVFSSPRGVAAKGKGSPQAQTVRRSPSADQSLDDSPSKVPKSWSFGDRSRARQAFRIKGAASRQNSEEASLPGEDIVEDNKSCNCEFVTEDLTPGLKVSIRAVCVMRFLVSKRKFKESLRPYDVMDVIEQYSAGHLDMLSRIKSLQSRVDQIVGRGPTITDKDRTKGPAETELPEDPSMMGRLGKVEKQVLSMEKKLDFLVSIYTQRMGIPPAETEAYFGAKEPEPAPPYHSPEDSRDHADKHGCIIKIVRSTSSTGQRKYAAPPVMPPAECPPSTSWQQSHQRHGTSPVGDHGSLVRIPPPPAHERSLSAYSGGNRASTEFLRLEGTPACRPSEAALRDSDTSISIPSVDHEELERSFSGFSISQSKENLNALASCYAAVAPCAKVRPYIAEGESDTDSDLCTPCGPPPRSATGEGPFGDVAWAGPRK

[8] = Ratio of drug concentration in Kunming mouse brain to plasma by rotarod test
CYP2C9 = CYP2C9 (Homo sapiens, UniProt P11712); assay: Ratio of IC50 for human liver microsome CYP2C9 in absence of NADPH to IC50 for human liver microsome CYP2C9 in presence of NADPH; conditions: liver microsomes, read-out: Ratio IC50
Sequence of CYP2C9 (P11712 whole entry): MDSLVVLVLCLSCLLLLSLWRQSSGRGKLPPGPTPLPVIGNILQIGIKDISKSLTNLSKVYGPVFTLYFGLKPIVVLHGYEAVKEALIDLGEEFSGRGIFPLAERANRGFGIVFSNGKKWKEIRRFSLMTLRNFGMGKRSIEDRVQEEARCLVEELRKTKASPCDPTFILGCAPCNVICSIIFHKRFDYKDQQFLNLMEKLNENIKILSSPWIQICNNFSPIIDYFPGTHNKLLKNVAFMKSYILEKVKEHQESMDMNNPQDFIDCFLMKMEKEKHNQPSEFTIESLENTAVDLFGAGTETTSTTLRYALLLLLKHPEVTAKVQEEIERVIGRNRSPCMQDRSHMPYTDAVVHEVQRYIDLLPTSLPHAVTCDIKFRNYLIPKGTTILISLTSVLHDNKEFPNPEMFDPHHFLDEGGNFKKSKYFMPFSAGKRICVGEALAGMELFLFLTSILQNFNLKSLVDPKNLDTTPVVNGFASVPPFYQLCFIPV

CYP2B6 = CYP2B6 (Homo sapiens, UniProt P20813); assay: Ratio of IC50 for human liver microsome CYP2B6 in absence of NADPH to IC50 for human liver microsome CYP2B6 in presence of NADPH; conditions: liver microsomes, read-out: Ratio IC50
Sequence of CYP2B6 (P20813 whole entry): as the sequence (P20813 whole entry) above

[9] = Tmax in Kunming mouse plasma at 5 mg/kg, po measured upto 24 hrs by LC-MS/MS method; format: ADME, organism-based
Outline: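 Male KM mice (18–24 g), fasted 12 h before and 2 h after dosing, n = 3 per time point. Oral dose in 5% DMSO/5% Tween 80/90% saline; i.v. dose is that formulation diluted in saline with 1% Tween 80. Blood sampled 0.25–24 h after oral dosing, 0.083–24 h after i.v.; whole brain taken after oral dosing. Acetonitrile extraction with internal standard, LC-MS/MS.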

[10] = AUC(0 to t) in Kunming mouse brain at 5 mg/kg, po measured upto 24 hrs by LC-MS/MS method; format: ADME, organism-based; set-up: dose 5 mg/kg, time < 24 hrs, route po
Outline: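 KM male mice (18−24 g), fasted 12 h before and 2 h after dosing. HN37 given orally at 5 mg/kg in 5% DMSO/5% Tween 80/90% saline, or iv at 2 mg/kg after dilution in saline with 1% Tween 80; n = 3 per time point. Blood sampled 0.25–24 h (from 0.083 h after iv); whole brain taken after oral dosing. Plasma and brain extracted with acetonitrile, quantified by LC−MS/MS; AUC0−t by trapezoidal method.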

SMILES | Activity [1] | Activity [2] [mV] | Activity (Mus musculus) [%] | AUC(0-t) at 24 h [3] [ng·h/mL] | CLint scaled [4] [mL/min/kg] | half-life [5] [min] | Tmax [6] [min] | IC50 (Cytochrome P450 2B6) [µM] | Activity [7] | Kp [8] | IC50 shift (CYP2C9) | IC50 shift (CYP2B6) | Tmax [9] [min] | AUC(0-t) at 24 h [10] [ng·h/mL]
CCOC(=O)Nc1ccc(NCc2ccc(F)cc2)cc1N [EZOGABINE] | 1.01 | 0.09 | 50 | – | – | – | – | – | – | – | – | – | – | –
C#CCN(Cc1ccc(F)cc1)c1cc(C)c(NC(=O)OC)c(C)c1 | – | – | – | 1920 | 105 | 103 | 30 | 5.76 | 3.4 | 1.9 | < 1.5 | > 1.5 | 15 | 716
